Activity and inhibition data for 15 compounds are collected here from ChEMBL document CHEMBL3600295, “Synthesis and biological evaluation of a series of fatty acid amides from Echinacea” (Bioorg Med Chem Lett, 2015).

Usually inhibition stands for how much of the control response was suppressed.

The test system of data set [1] is RAW264.7. Briefly: Cytotoxicity against mouse RAW264.7 cells at 100 uM incubated for 18 hrs by LDH release assay. The data set is classed as cell-based. The conditions noted are these: raw264.7, 18 h. A digest of the protocol: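 RAW 264.7 murine macrophage-like cells were treated with compound for 18 h. Culture supernatants were then collected and assayed for lactate dehydrogenase activity released from dead or dying cells, using a commercial LDH cytotoxicity kit. Vehicle and lysis-buffer controls were included. Data are means ± SD, n = 2.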
In general terms: LDH in the medium is a marker of cell lysis.

In data set [2] the test system is RAW264.7. Nature of the data set: Effect on TNFalpha production in mouse RAW264.7 cells at 100 uM incubated for 18 hrs by ELISA method. Conditions: raw264.7, 18 h. In kind it is cell-based. In short, it runs like this: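 Compound alone, without LPS, was added to RAW 264.7 murine macrophage-like cells and incubated 18 h. TNF-α in culture supernatants was quantified by commercial ELISA and compared with levels from unstimulated cells.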
For orientation: An ELISA detects its analyte on a solid surface through an enzyme-linked reagent.

The test system of data set [3] is RAW264.7. Briefly: Inhibition of LPS-induced TNFalpha production in mouse RAW264.7 cells at 100 uM incubated for 18 hrs by ELISA method. The data set is classed as functional. The conditions noted are these: for inhibition at 100 µM: RAW264.7, 18 h. A digest of the protocol: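 RAW 264.7 cells were co-treated with compound plus 10 ng/mL LPS (R595) for 18 h. Supernatant TNF-α was measured by commercial ELISA and compared with cells stimulated with LPS only.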

Structures are written as SMILES. Activity calls are given as the source filed them. The rule behind the calls is not given here.

Consider `CCCCCCCCC/C=C/C(=O)NCC(C)C`, for which the Activity entry in data set [1] and in data set [2] was “Non-toxic” throughout. Further, the inhibition entry in data set [3] is “Active”.

For `CCCCCCCCCCCC(=O)NCC(C)CC` (stereo not drawn), the Activity result in data set [1] and in data set [2] was “Non-toxic” in each case. Moreover, the inhibition entry in data set [3] was “Active”.

Take `CCCCCCCCCCCC(=O)NCC(C)C`: the Activity entry in data set [1] and in data set [2] was “Non-toxic” each time. In addition, in data set [3], the inhibition result was “Active”.

With `CCCCCCCC(=O)NCC(C)C`, the Activity result in data set [1] and in data set [2] was “Non-toxic” throughout. In data set [3], the inhibition entry was “Active”.

As for `CCCCCCCCCCCc1nc(CC(C)C)cs1`, in data set [1], the Activity entry is recorded as “Non-toxic”. In addition, the inhibition entry in data set [3] is “inactive”.

Take `CCCCCCCCCCCC(=O)NCc1ccccc1` [N-BENZYLDODECANAMIDE]: the Activity entry in data set [1] and in data set [2] was “Non-toxic” in each case. For the same compound, the inhibition at 100 µM in data set [3] was determined as 32.4%.

With `CCCCCC(=O)NCC(C)C`, the Activity result in data set [1] and in data set [2] was “Non-toxic” each time. Besides, the inhibition entry in data set [3] was “Active”.

Regarding `CCCCCCC/C=C/C=C/C(=O)NCC(C)C`, the Activity result in data set [1] and in data set [2] was “Non-toxic” throughout. Moreover, the inhibition entry in data set [3] is “Active”.

Consider `CCCCCCCCCCCCNCC(C)C`, for which the Activity result in data set [1] is listed as “Toxic”; in data set [2] it was “Non-toxic”. The inhibition at 100 µM in data set [3] worked out at 99.8%.

As to `CCCCCCCCCC(=O)NCC(C)C` [TETRAHYDROPELLITORINE], the Activity entry in data set [1] and in data set [2] was “Non-toxic” each time. The inhibition entry in data set [3] was “Active”.

For `CCCCCCCCCCCc1nc(C(C)C)cs1`, in data set [1], the Activity result was “Non-toxic”. Further, in data set [3], the inhibition entry is “inactive”.

In the case of `CCCCCCCCC/C=C/C(=O)NCC(C)CC` (stereo not drawn), the Activity result in data set [1] is “Toxic”; in data set [2], “Non-toxic”. Further, the inhibition entry in data set [3] is “Active”.

For `CCCCCCCCCCCC(=O)NCCCCCC`, the Activity entry in data set [1] and in data set [2] was “Non-toxic” in each case. For the same compound, the inhibition result in data set [3] is “Active”.

Turning to `CCCC(=O)NCC(C)C`, the Activity entry in data set [1] and in data set [2] was “Non-toxic” in each case. Also, the inhibition entry in data set [3] is “Active”.

`CCCCCCCCC/C=C/C(=O)NCc1ccccc1`: the Activity result in data set [1] and in data set [2] was “Non-toxic” each time. In data set [3], this compound registered an inhibition at 100 µM of 29.8%.
